Results reported in ChEMBL document CHEMBL4145568, “Antiplasmodial Diterpenoids and a Benzotropolone from Petradoria pumila” (J Nat Prod, 2018).

Assays:
A2780 = assay: Cytotoxicity against human A2780 cells assessed as inhibition of cell growth after 2 days by Alamar blue assay; assay type: functional, cell-based; settings: A2780, 48 h
Plasmodium falciparum = assay: Antimalarial activity against Plasmodium falciparum Dd2 ring stage parasite assessed as decrease in parasite viability after 72 hrs by SYBR green 1 dye based assay; assay type: functional, organism-based
How it was run: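 Ring-stage cultures at 1% hematocrit and 1% parasitemia grown 72 h at 37 °C under 5% CO2, 5% O2, 90% N2 with increasing drug concentrations. Viability read by SYBR Green I DNA quantitation. IC50 from nonlinear regression, mean of three independent determinations each in duplicate, ± SEM.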

[1] = Plasmodium falciparum, Dd2, 72 h, read-out: IC50

Compound | IC50 (A2780) [µM] | IC50 (Plasmodium falciparum; [1]) [µM] | IC50 (Plasmodium falciparum)
COc1cc2c(C)cccc2ccc1=O | > 50 | > 20 | –
C=C[C@](C)(O)[C@@H]1C[C@@H]2[C@@]3(C)[C@@H](O)CCC(C)(C)[C@@H]3CC[C@@]2(C)O1 | > 50 | > 20 | –
C[C@@H]1CC[C@H]2[C@@H](C)C(=O)O[C@@H]3O[C@@]4(C)CC[C@@H]1[C@]32OO4 [ARTEMISININ] | – | 0.0085 | –
C=C[C@@](C)(OC(C)=O)[C@@H]1C[C@@H]2[C@@]3(C)[C@@H](O)CCC(C)(C)[C@@H]3CC[C@@]2(C)O1 | > 50 | 7.3 | –
C=C[C@@](C)(OC(C)=O)[C@@H]1C[C@@H]2[C@@]3(C)C(=O)CCC(C)(C)[C@@H]3CC[C@@]2(C)O1 | > 50 | – | Not Active
COc1cc([C@@H]2Oc3c(OC)cc(/C=C/COC(=O)CC(C)C)cc3[C@H]2COC(=O)CC(C)C)ccc1O | – | > 20 | –
C=C[C@](C)(O)[C@@H]1C[C@@H]2[C@@]3(C)C(=O)CCC(C)(C)[C@@H]3CC[C@@]2(C)O1 | > 50 | > 20 | –
COc1cc([C@@H]2Oc3c(OC)cc(/C=C/COC(C)=O)cc3[C@H]2COC(C)=O)ccc1O | – | – | Not Active
